Experimental data taken from article PMC4310626 (Biochemistry, 2014).
Where two headings read alike, the source gives them in different places.

How the values were obtained:
[1] = molecular target: E. coli NDH-1 NuoH mutant D63E (Escherichia coli, UniProt P0AFC7+P0AFD4+P33599, D63E); assay: Inhibition of dNADH oxidase activity, NuoH mutant D63E; type: biochemical
[2] = molecular target: E. coli NDH-1 NuoD mutant H315R (Escherichia coli, UniProt P0AFD4+P33599, H315R); assay: Inhibition of dNADH oxidase activity, NuoD mutant H315R; type: biochemical
Summary of the method: (§1)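 Inverted membrane vesicles came from chromosomal NuoD-segment mutant or wild-type E. coli, grown overnight at 37 °C in Terrific Broth and disrupted by sonication and French press. The assay used 80 μg protein/mL in 10 mM potassium phosphate (pH 7.0) with 1 mM EDTA, no KCN and no added acceptor, at 30 °C. After 1 min preincubation with test compound, 150 μM dNADH was added. A340 was followed (ε 6.22 mM⁻¹ cm⁻¹), and IC50 was taken as the concentration giving 50% inhibition.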

[3] = molecular target: E. coli NDH-1 NuoD mutant H224R (Escherichia coli, UniProt P0AFD4+P33599, H224R); assay: Inhibition of dNADH oxidase activity, NuoD mutant H224R; type: biochemical; conditions: read-out: app IC50, 50% inhibition of the dNADH oxidase activity
[4] = molecular target: E. coli NDH-1, other NuoD mutants (Escherichia coli, UniProt P0AFD4+P33599); assay: Inhibition of dNADH oxidase activity, other NuoD mutants; type: biochemical; conditions: read-out: IC50 values; all other NuoD mutants (other than G225A, Y273F)
Summary of the method: as §1

E. coli NDH-1 wild-type [5] = molecular target: T1, E. coli NDH-1 wild-type (Escherichia coli, UniProt P0AFD4+P33599); assay: Inhibition of dNADH oxidase activity in membrane vesicles, wild-type; type: biochemical
Summary of the method: as §1

[6] = molecular target: E. coli NDH-1 NuoD mutant G225A (Escherichia coli, UniProt P0AFD4+P33599, G225A); assay: Inhibition of dNADH oxidase activity, NuoD mutant G225A; type: biochemical
Summary of the method: as §1

[7] = molecular target: E. coli NDH-1 NuoH mutant E36D (Escherichia coli, UniProt P0AFC7+P0AFD4+P33599, E36D); assay: Inhibition of dNADH oxidase activity, NuoH mutant E36D; type: biochemical
[8] = molecular target: E. coli NDH-1 NuoD mutant Y273F (Escherichia coli, UniProt P0AFD4+P33599, Y273F); assay: Inhibition of dNADH oxidase activity, NuoD mutant Y273F; type: biochemical
Summary of the method: as §1

[9] = molecular target: E. coli NDH-1 NuoD mutant D325A (Escherichia coli, UniProt P0AFD4+P33599, D325A); assay: Inhibition of dNADH oxidase activity, NuoD mutant D325A; type: biochemical
Summary of the method: as §1

[10] = molecular target: E. coli NDH-1 NuoH mutant E216A (Escherichia coli, UniProt P0AFC7+P0AFD4+P33599, E216A); assay: Inhibition of dNADH oxidase activity, NuoH mutant E216A; type: biochemical
[11] = molecular target: E. coli NDH-1 NuoD mutant G251V (Escherichia coli, UniProt P0AFD4+P33599, G251V); assay: Inhibition of dNADH oxidase activity, NuoD mutant G251V; type: biochemical; conditions: app IC50, 50% inhibition of the dNADH oxidase activity
Summary of the method: as §1

[12] = molecular target: E. coli NDH-1 NuoD mutant G235A (Escherichia coli, UniProt P0AFD4+P33599, G235A); assay: Inhibition of dNADH oxidase activity, NuoD mutant G235A; type: biochemical
Summary of the method: as §1

[13] = molecular target: E. coli NDH-1 NuoD mutant R228A (Escherichia coli, UniProt P0AFD4+P33599, R228A); assay: Inhibition of dNADH oxidase activity, NuoD mutant R228A; type: biochemical; conditions: app IC50, 50% inhibition of the dNADH oxidase activity
Summary of the method: as §1

[14] = molecular target: E. coli NDH-1 NuoD mutant D325E (Escherichia coli, UniProt P0AFD4+P33599, D325E); assay: Inhibition of dNADH oxidase activity, NuoD mutant D325E; type: biochemical
Summary of the method: as §1

[15] = molecular target: E. coli NDH-1 NuoD mutant E308D (Escherichia coli, UniProt P0AFD4+P33599, E308D); assay: Inhibition of dNADH oxidase activity, NuoD mutant E308D; type: biochemical; conditions: app IC50, 50% inhibition of the dNADH oxidase activity
Summary of the method: as §1

[16] = molecular target: E. coli NDH-1 NuoH mutant E157K (Escherichia coli, UniProt P0AFC7+P0AFD4+P33599, E157K); assay: Inhibition of dNADH oxidase activity, NuoH mutant E157K; type: biochemical
[17] = molecular target: E. coli NDH-1 NuoH mutant Q44A (Escherichia coli, UniProt P0AFC7+P0AFD4+P33599, Q44A); assay: Inhibition of dNADH oxidase activity, NuoH mutant Q44A; type: biochemical
[18] = molecular target: E. coli NDH-1 NuoD mutant G235V (Escherichia coli, UniProt P0AFD4+P33599, G235V); assay: Inhibition of dNADH oxidase activity, NuoD mutant G235V; type: biochemical
Summary of the method: as §1

[19] = molecular target: E. coli NDH-1 NuoD mutant E236A (Escherichia coli, UniProt P0AFD4+P33599, E236A); assay: Inhibition of dNADH oxidase activity, NuoD mutant E236A; type: biochemical
Summary of the method: as §1

[20] = molecular target: E. coli NDH-1 NuoD mutant H315A (Escherichia coli, UniProt P0AFD4+P33599, H315A); assay: Inhibition of dNADH oxidase activity, NuoD mutant H315A; type: biochemical
Summary of the method: as §1

[21] = molecular target: E. coli NDH-1 NuoD mutant E236D (Escherichia coli, UniProt P0AFD4+P33599, E236D); assay: Inhibition of dNADH oxidase activity, NuoD mutant E236D; type: biochemical
Summary of the method: as §1

[22] = molecular target: E. coli NDH-1 NuoD mutant R311K (Escherichia coli, UniProt P0AFD4+P33599, R311K); assay: Inhibition of dNADH oxidase activity, NuoD mutant R311K; type: biochemical
Summary of the method: as §1

[23] = molecular target: E. coli NDH-1 NuoH mutant E71A (Escherichia coli, UniProt P0AFC7+P0AFD4+P33599, E71A); assay: Inhibition of dNADH oxidase activity, NuoH mutant E71A; type: biochemical; conditions: app IC50, 50% inhibition of the dNADH oxidase activity
[24] = molecular target: E. coli NDH-1 NuoD mutant R270K (Escherichia coli, UniProt P0AFD4+P33599, R270K); assay: Inhibition of dNADH oxidase activity, NuoD mutant R270K; type: biochemical; conditions: app IC50, 50% inhibition of the dNADH oxidase activity
Summary of the method: as §1

[25] = molecular target: E. coli NDH-1 NuoD mutant G251A (Escherichia coli, UniProt P0AFD4+P33599, G251A); assay: Inhibition of dNADH oxidase activity, NuoD mutant G251A; type: biochemical
Summary of the method: as §1

[26] = molecular target: E. coli NDH-1 NuoD mutant H355A (Escherichia coli, UniProt P0AFD4+P33599, H355A); assay: Inhibition of dNADH oxidase activity, NuoD mutant H355A; type: biochemical
Summary of the method: as §1

[27] = molecular target: E. coli NDH-1 NuoH mutant P49A (Escherichia coli, UniProt P0AFC7+P0AFD4+P33599, P49A); assay: Inhibition of dNADH oxidase activity, NuoH mutant P49A; type: biochemical
[28] = molecular target: E. coli NDH-1 NuoD mutant R298K (Escherichia coli, UniProt P0AFD4+P33599, R298K); assay: Inhibition of dNADH oxidase activity, NuoD mutant R298K; type: biochemical
Summary of the method: as §1

[29] = molecular target: E. coli NDH-1 NuoH mutant K303A (Escherichia coli, UniProt P0AFC7+P0AFD4+P33599, K303A); assay: Inhibition of dNADH oxidase activity, NuoH mutant K303A; type: biochemical
E. coli NDH-1 wild-type [30] = molecular target: T1, E. coli NDH-1 wild-type; conditions: read-out: IC50 value, ref [16],[55]; cited from earlier work
[31] = molecular target: E. coli NDH-1 NuoD mutant R298A (Escherichia coli, UniProt P0AFD4+P33599, R298A); assay: Inhibition of dNADH oxidase activity, NuoD mutant R298A; type: biochemical; conditions: app IC50, 50% inhibition of the dNADH oxidase activity
Summary of the method: as §1

[32] = molecular target: E. coli NDH-1 NuoD mutant R228K (Escherichia coli, UniProt P0AFD4+P33599, R228K); assay: Inhibition of dNADH oxidase activity, NuoD mutant R228K; type: biochemical; conditions: app IC50, 50% inhibition of the dNADH oxidase activity
Summary of the method: as §1

Sequence of E. coli NDH-1 NuoD mutant Y273F (P33599 whole entry Y273F): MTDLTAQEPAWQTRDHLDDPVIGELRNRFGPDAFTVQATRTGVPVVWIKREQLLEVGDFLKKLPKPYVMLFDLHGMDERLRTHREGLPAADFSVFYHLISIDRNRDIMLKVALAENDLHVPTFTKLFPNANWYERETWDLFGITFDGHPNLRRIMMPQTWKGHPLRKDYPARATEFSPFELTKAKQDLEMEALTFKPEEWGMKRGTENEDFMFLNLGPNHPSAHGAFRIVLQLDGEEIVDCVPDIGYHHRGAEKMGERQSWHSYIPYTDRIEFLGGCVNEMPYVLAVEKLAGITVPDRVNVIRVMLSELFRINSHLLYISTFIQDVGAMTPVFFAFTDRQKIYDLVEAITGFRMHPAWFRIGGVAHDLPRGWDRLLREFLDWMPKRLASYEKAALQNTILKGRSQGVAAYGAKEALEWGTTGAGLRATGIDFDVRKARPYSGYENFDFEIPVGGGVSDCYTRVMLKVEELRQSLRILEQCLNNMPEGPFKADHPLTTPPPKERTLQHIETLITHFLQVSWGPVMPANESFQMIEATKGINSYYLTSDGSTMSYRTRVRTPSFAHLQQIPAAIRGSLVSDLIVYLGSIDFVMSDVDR
Sequence of E. coli NDH-1 NuoD mutant Y273F (P0AFD4 whole entry): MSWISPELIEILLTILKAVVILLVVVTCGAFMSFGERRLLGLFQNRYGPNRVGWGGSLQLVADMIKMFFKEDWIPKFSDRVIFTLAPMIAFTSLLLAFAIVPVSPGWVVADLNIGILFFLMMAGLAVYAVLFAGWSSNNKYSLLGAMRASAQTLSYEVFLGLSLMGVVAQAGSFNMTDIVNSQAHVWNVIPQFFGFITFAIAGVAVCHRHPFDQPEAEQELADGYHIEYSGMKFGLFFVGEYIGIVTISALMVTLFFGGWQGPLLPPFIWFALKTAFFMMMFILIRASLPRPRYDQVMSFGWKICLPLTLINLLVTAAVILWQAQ
Sequence of E. coli NDH-1 NuoD mutant Y273F (P0AFC7 whole entry partner): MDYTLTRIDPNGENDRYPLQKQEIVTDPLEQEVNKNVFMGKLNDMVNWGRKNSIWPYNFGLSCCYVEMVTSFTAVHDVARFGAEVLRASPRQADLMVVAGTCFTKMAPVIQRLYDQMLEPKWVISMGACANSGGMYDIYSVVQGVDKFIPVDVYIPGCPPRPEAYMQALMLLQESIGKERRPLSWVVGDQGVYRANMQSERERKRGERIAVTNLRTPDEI
T1 sequence (P33599 whole entry): as the sequence (P33599 whole entry Y273F) above, with F273Y counted along it
T1 sequence (P0AFD4 whole entry): as the sequence (P0AFD4 whole entry) above
T1 sequence (P0AFC7 whole entry partner): as the sequence (P0AFC7 whole entry partner) above
Sequence of E. coli NDH-1 NuoD mutant D325A (P33599 whole entry D325A): as the sequence (P33599 whole entry Y273F) above, with F273Y, D325A counted along it
Sequence of E. coli NDH-1 NuoD mutant D325A (P0AFD4 whole entry): as the sequence (P0AFD4 whole entry) above
Sequence of E. coli NDH-1 NuoD mutant D325A (P0AFC7 whole entry partner): as the sequence (P0AFC7 whole entry partner) above
Sequence of E. coli NDH-1 NuoD mutant G225A (P33599 whole entry G225A): as the sequence (P33599 whole entry Y273F) above, with G225A, F273Y counted along it
Sequence of E. coli NDH-1 NuoD mutant G225A (P0AFD4 whole entry): as the sequence (P0AFD4 whole entry) above
Sequence of E. coli NDH-1 NuoD mutant G225A (P0AFC7 whole entry partner): as the sequence (P0AFC7 whole entry partner) above

In the case of `[N-]=[N+]=Nc1ccc2ncnc(NCCc3ccc(I)cc3)c2c1` [AzQ, 6-azido-4-(4-iodophenetylamino) quinazoline], the “decrease in the IC50 value” ([1]; NuoH mutant D63E versus wild-type) is reported as 3–4 fold, the IC50 ([2]; read-out: app IC50, 50% inhibition of the dNADH oxidase activity, NuoD mutant H315R) is reported as 903 nM and the IC50 [3] is reported as 1130 nM. The IC50 [4] was 1000 nM, the IC50 (E. coli NDH-1 wild-type [5]; read-out: app IC50, 50% inhibition of the dNADH oxidase activity, WT, NuoD series (Table 3)) was 1080 nM and the IC50 (E. coli NDH-1 wild-type [5]; read-out: app IC50, 50% inhibition of the dNADH oxidase activity, WT, NuoH series (Table 4)) was 1080 nM. The “increase in the IC50 value” ([6]; NuoD mutant G225A versus wild-type) was about 3 fold, the “decrease in the IC50 value” ([7]; NuoH mutant E36D versus wild-type) was 3–4 fold and the “increase in the IC50 value” ([8]; NuoD mutant Y273F versus wild-type) was about 2.5 fold. It also gave an IC50 ([8]; read-out: app IC50, 50% inhibition of the dNADH oxidase activity, NuoD mutant Y273F) of 2530 nM and an IC50 ([9]; read-out: app IC50, 50% inhibition of the dNADH oxidase activity, NuoD mutant D325A) of 1140 nM.
`CCCCCCCCCCCC[C@H](O)[C@H]1CC[C@H]([C@H]2CC[C@H]([C@H](O)CCCCCCCC[C@@H](O)CC3=C[C@H](C)OC3=O)O2)O1` [squamotacin] showed an IC50 ([1]; app IC50, 50% inhibition of the dNADH oxidase activity, NuoH mutant D63E) of 4 nM, an IC50 [10] of 8 nM and an IC50 [11] of 2 nM. The IC50 [12] was 4 nM, the IC50 [13] was 2 nM and the IC50 [14] was 5 nM. The IC50 [15] was 2 nM, the IC50 [16] was 6 nM and the IC50 [2] was 4 nM. It also gave an IC50 [17] of 5 nM, an IC50 [18] of 6 nM and an IC50 [19] of 5 nM. For the same molecule, the IC50 [20] was 10 nM, the IC50 (E. coli NDH-1 wild-type [5]) was 10 nM and the IC50 [21] was 7 nM. For the same molecule, the IC50 [22] was 4 nM, the IC50 [6] was 5 nM and the IC50 ([7]; app IC50, 50% inhibition of the dNADH oxidase activity, NuoH mutant E36D) was 3 nM. For the same molecule, the IC50 [23] was 3 nM, the IC50 [24] was 2 nM and the IC50 [25] was 4 nM. It also gave an IC50 [26] of 5 nM, an IC50 [27] of 5 nM and an IC50 [8] of 9 nM. For the same molecule, the IC50 [28] was 4 nM, the IC50 [29] was 10 nM and the IC50 (E. coli NDH-1 wild-type [30]) was 2 to 10 nM. For the same molecule, the IC50 [31] was 2 nM, the IC50 [9] was 11 nM and the IC50 [32] was 3 nM.
